Legend:
[1] = Cytotoxicity against mouse Hepa-1c1c7 cells after 48 hrs by MTT assay; assay type: cell-based; settings: hepa-1c1c7, 48 h
How it was run: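 Murine hepatoma cells in α-MEM with 10% heat- and charcoal-treated fetal calf serum, passages 6–17; MTT read-out as for the cancer lines but with 48 h compound exposure. Highest concentration tested 25 µM. IC50 from survival-versus-concentration curve; mean and SD, n = 3.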

[2] = target: NAD(P)H dehydrogenase [quinone] 1 (Mus musculus) (UniProt Q64669); experiment: Induction of NQO1 activity in mouse Hepa-1c1c7 cells assessed as induction ratio at 5 uM after 48 hrs by MTT assay relative to control; assay type: cell-based
How it was run: (§1)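 Hepa1c1c7 cells, 10,000 per well, 24 h, were then treated 48 h (DMSO ≤0.5%). Digitonin/EDTA lysates were assayed for menadione-dependent MTT-formazan formation using a G6P/G6PDH NADPH-generating mix with FAD at pH 7.4. The reaction ran 5 min, was stopped with dicoumarol, and read at A590. Degree of induction = (A test − blank)/(A control − blank). Ratios were read off the induction–concentration plot at the EROD test concentration.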

CYP1A1 [3] = target: T1, CYP1A1 (Mus musculus, UniProt P00184); experiment: Induction of CYP1A1 activity in mouse Hepa-1c1c7 cells assessed as induction ratio at 5 uM after 48 hrs by EROD assay relative to control; assay type: ADME, cell-based
T1 sequence (P00184 whole entry): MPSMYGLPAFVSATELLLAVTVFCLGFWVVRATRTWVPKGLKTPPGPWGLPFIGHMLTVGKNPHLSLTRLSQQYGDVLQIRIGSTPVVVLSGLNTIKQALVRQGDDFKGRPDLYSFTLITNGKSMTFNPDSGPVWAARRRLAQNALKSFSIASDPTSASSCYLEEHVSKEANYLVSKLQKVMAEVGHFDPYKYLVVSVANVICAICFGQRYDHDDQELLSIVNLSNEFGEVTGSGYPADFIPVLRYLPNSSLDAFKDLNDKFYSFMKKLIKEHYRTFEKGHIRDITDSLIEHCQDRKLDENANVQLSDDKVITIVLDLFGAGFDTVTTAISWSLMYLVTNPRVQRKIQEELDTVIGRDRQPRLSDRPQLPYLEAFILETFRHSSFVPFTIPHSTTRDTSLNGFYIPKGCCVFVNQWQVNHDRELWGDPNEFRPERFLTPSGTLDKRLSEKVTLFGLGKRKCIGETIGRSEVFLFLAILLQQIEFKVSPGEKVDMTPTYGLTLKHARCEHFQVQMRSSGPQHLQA
How it was run: (§2)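 Hepa1c1c7 cells were seeded at 10,000 per well and grown 24 h. They were then exposed 48 h to compound (final DMSO 0.5% v/v) at about 4 × the NQO1 CD. After a PBS wash, cells got 5 µM 7-ethoxyresorufin plus 2 mM salicylamide in medium, 37 °C, 40 min. Resorufin was read at ex 530/em 590 nm, corrected for compound fluorescence. Ratio = (F treated − blank)/(F DMSO control − blank); mean ± SD, n = 3.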

CYP1A1 [4] = target: T1, CYP1A1; experiment: Induction of CYP1A1 activity in mouse Hepa-1c1c7 cells assessed as induction ratio at 2.5 uM after 48 hrs by EROD assay relative to control; assay type: ADME, cell-based; how it was run: as §2
[5] = target: NAD(P)H dehydrogenase [quinone] 1 (Mus musculus) (UniProt Q64669); experiment: Induction of NQO1 activity in mouse Hepa-1c1c7 cells assessed as induction ratio at 2.5 uM after 48 hrs by MTT assay relative to control; assay type: cell-based; how it was run: as §1
CYP1A1 [6] = target: T1, CYP1A1; experiment: Induction of CYP1A1 activity in mouse Hepa-1c1c7 cells assessed as induction ratio at 20 uM after 48 hrs by EROD assay relative to control; assay type: ADME, cell-based; how it was run: as §2
[7] = target: NAD(P)H dehydrogenase [quinone] 1 (Mus musculus) (UniProt Q64669); experiment: Induction of NQO1 activity in mouse Hepa-1c1c7 cells assessed as induction ratio at 20 uM after 48 hrs by MTT assay relative to control; assay type: cell-based; how it was run: as §1
[8] = target: NAD(P)H dehydrogenase [quinone] 1 (Mus musculus) (UniProt Q64669); experiment: Induction of NQO1 activity in mouse Hepa-1c1c7 cells assessed as induction ratio at 1 uM after 48 hrs by MTT assay relative to control; assay type: cell-based; how it was run: as §1
CYP1A1 [9] = target: T1, CYP1A1; experiment: Induction of CYP1A1 activity in mouse Hepa-1c1c7 cells assessed as induction ratio at 1 uM after 48 hrs by EROD assay relative to control; assay type: ADME, cell-based
How it was run: (§3)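 About 10,000 Hepa1c1c7 cells/well cultured 24 h, then compound (0.5% DMSO final) for 48 h, at roughly 4 × the concentration doubling NQO1 activity. After PBS wash, cells given 5 µM 7-ethoxyresorufin plus 2 mM salicylamide, 37 °C, 40 min; resorufin fluorescence ex 530/em 590 nm, corrected for compound fluorescence. Ratio = (treated − blank)/(DMSO control − blank); mean ± SD, n = 3.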

CYP1A1 [10] = target: T1, CYP1A1; experiment: Induction of CYP1A1 activity in mouse Hepa-1c1c7 cells assessed as induction ratio at 0.5 uM after 48 hrs by EROD assay relative to control; assay type: ADME, cell-based; how it was run: as §3
[11] = target: NAD(P)H dehydrogenase [quinone] 1 (Mus musculus) (UniProt Q64669); experiment: Induction of NQO1 activity in mouse Hepa-1c1c7 cells assessed as induction ratio at 0.5 uM after 48 hrs by MTT assay relative to control; assay type: cell-based; how it was run: as §1
CYP1A1 [12] = target: T1, CYP1A1; experiment: Induction of CYP1A1 activity in mouse Hepa-1c1c7 cells assessed as induction ratio at 7.5 uM after 48 hrs by EROD assay relative to control; assay type: ADME, cell-based; how it was run: as §2
[13] = target: NAD(P)H dehydrogenase [quinone] 1 (Mus musculus) (UniProt Q64669); experiment: Induction of NQO1 activity in mouse Hepa-1c1c7 cells assessed as induction ratio at 7.5 uM after 48 hrs by MTT assay relative to control; assay type: cell-based; how it was run: as §1

Sequence of NAD(P)H dehydrogenase [quinone] 1 (Mus musculus) (Q64669 whole entry): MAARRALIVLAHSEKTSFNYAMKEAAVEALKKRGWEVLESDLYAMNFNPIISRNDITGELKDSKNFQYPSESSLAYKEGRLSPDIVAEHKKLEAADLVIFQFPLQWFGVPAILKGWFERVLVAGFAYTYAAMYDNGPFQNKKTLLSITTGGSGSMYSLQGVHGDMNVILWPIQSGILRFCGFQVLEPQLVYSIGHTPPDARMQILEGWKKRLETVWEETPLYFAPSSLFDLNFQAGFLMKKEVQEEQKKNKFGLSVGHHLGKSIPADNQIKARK

In the case of `COc1cccc(/C=C2\Nc3ccccc3C2=O)c1`, the IC50 [1] is reported as 21.2 µM, the Ratio [2] is reported as 3.88 and the fold induction at 48 h, 5 µM (CYP1A1 [3]) is reported as 1.13.

With `O=C1Nc2ccccc2/C1=C\c1ccc(F)cc1Cl` the fold induction at 48 h, 2.5 µM (CYP1A1 [4]) was 1.2, the IC50 [1] was over 25 µM and the Ratio [5] was 3.52.

`O=C1Nc2ccccc2/C1=C\c1ccccc1F` showed an IC50 [1] of over 25 µM, a Ratio [2] of 6.8 and a fold induction at 48 h, 5 µM (CYP1A1 [3]) of 1.26.

With `O=C1Nc2ccccc2/C1=C\c1cc(O)cc(O)c1` the fold induction at 48 h, 20 µM (CYP1A1 [6]) was 1.04, the IC50 [1] was over 25 µM and the Ratio [7] was 3.82.

For `COc1cccc(/C=C2/C(=O)Nc3ccccc32)c1`, the IC50 [1] was over 25 µM, the Ratio [8] was 4.21 and the fold induction at 48 h, 1 µM (CYP1A1 [9]) was 1.26.

Work on `O=C1Nc2ccccc2/C1=C\c1ccc2ccccc2c1` yielded a fold induction at 48 h, 2.5 µM (CYP1A1 [4]) of 1.06, an IC50 [1] of over 25 µM and a Ratio [5] of 4.61.

Work on `COc1ccc(/C=C2/C(=O)Nc3cc(F)ccc32)cc1O` yielded a fold induction at 48 h, 0.5 µM (CYP1A1 [10]) of 2.05, an IC50 [1] of 15.6 µM and a Ratio [11] of 4.1.

Compound `COc1ccc(/C=C2/C(=O)Nc3cc(Cl)ccc32)cc1O` has an IC50 [1] of over 25 µM, a Ratio [8] of 5.09 and a fold induction at 48 h, 1 µM (CYP1A1 [9]) of 2.33.

Compound `O=C1Nc2ccccc2/C1=C\c1ccccc1C(F)(F)F` has a fold induction at 48 h, 20 µM (CYP1A1 [6]) of 1.2, an IC50 [1] of over 25 µM and a Ratio [7] of 2.96.

`COc1cc(/C=C2/C(=O)Nc3ccccc32)ccc1O` showed an IC50 [1] of 14.6 µM, a Ratio [2] of 4 and a fold induction at 48 h, 5 µM (CYP1A1 [3]) of 1.32.

In the case of `O=C1Nc2ccccc2/C1=C\c1cccc(O)c1`, the IC50 [1] is reported as over 25 µM, the Ratio [2] is reported as 3.94 and the fold induction at 48 h, 5 µM (CYP1A1 [3]) is reported as 1.11.

`O=C1Nc2ccccc2/C1=C\c1ccccc1O` showed a fold induction at 48 h, 20 µM (CYP1A1 [6]) of 1.02, an IC50 [1] of over 25 µM and a Ratio [7] of 3.35.

Work on `COc1ccc(/C=C2\Nc3ccccc3C2=O)cc1O` yielded a fold induction at 48 h, 7.5 µM (CYP1A1 [12]) of 1.38, an IC50 [1] of over 25 µM and a Ratio [13] of 4.21.

Work on `O=C1Nc2ccccc2/C1=C\c1ccncc1` yielded a fold induction at 48 h, 20 µM (CYP1A1 [6]) of 1.01, an IC50 [1] of over 25 µM and a Ratio [7] of 2.08.

Compound `O=C1Nc2ccccc2/C1=C\c1ccc(Cl)cc1` has a fold induction at 48 h, 2.5 µM (CYP1A1 [4]) of 1.06, an IC50 [1] of 6.7 µM and a Ratio [5] of 3.67.

With `COc1cccc(/C=C2/C(=O)Nc3cc(F)ccc32)c1` the IC50 [1] was 9.8 µM, the Ratio [8] was 3.21 and the fold induction at 48 h, 1 µM (CYP1A1 [9]) was 1.25.

`O=C1Nc2ccccc2/C1=C\c1ccc(F)cc1` showed a fold induction at 48 h, 20 µM (CYP1A1 [6]) of 1.64, an IC50 [1] of over 25 µM and a Ratio [7] of 5.69.

In the case of `O=C1Nc2ccccc2/C1=C\c1cccc(F)c1`, the fold induction at 48 h, 7.5 µM (CYP1A1 [12]) is reported as 1.11, the IC50 [1] is reported as over 25 µM and the Ratio [13] is reported as 4.19.

In the case of `Cc1ccc(/C=C2/C(=O)Nc3ccccc32)cc1`, the fold induction at 48 h, 7.5 µM (CYP1A1 [12]) is reported as 1.07, the IC50 [1] is reported as over 25 µM and the Ratio [13] is reported as 3.05.
